MrgX1 antag = antagonists of human MrgX1 receptor; Q96LB2; MRGX1-HEK293 calcium flux, Fluo-4, BAM8-22 antagonism; stronger effect = lower value; B-score at 10 µM; 1.3% of 310,000 active;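 active means calcium-response B-score plate-corrected more than 3 library SD below zero, starting fluorescence within 5 deviations, no agonist response on first addition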;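 further: peak minus trough fluorescence over baseline after final BAM8-22 challenge near maximal dose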
RGS4 pot = RGS4 potentiation or activation; 0.92% of 310,000 active; AID 463111; HEK293 M3R/inducible RGS4, carbachol calcium flux Fluo4; stronger effect = lower value; B-score at 10 µM;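 active means B-score of the integrated calcium signal more than 4 SD below the library mean, with starting fluorescence not abnormally high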;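 further: negative B-score means reduced calcium response which marks RGS4 activation or potentiation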
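Detection: kinetic calcium fluorescence imaging with Fluo4-AM dye, 2 µM / Material: HEK293 cells with stable M3R and inducible RGS4 / Schedule: recording 10 s baseline at 1 Hz, 100 s post-agonist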
MrgX1 PAM = allosterically activates human MrgX1 receptor signaling; Q96LB2; MrgX1-HEK293, Fluo-4 calcium flux, FDSS; stronger effect = higher value; B-score at 10 µM; 0.63% of 310,000 active;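 active means plate-corrected calcium response at least 3 library SD above typical, normal starting fluorescence, not activating the receptor alone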;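 further: compound read alongside a low EC10 to EC30 dose of BAM8-22 agonist; peak minus trough fluorescence over baseline measured at the second addition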
MrgX1 ag = activates human MrgX1 receptor signaling. AID 588627. 0.44% of 310,000 active. MrgX1-HEK293 cells, Fluo-4 calcium fluorescence, agonist mode; stronger effect = higher value. Q96LB2. B-score at 10 µM;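 active means calcium response B-score plate-corrected fluorescence ratio at least 3 library SD, with starting fluorescence B-score inside 5 SD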
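System – MrgX1-expressing HEK293 cells · Incubation – cells plated overnight, dye loaded 0.5 h 37 °C, 0.5 h room temperature · Technique – kinetic Fluo-4 NW fluorescence of intracellular calcium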
RGS4 block = inhibitors of human RGS4; P49798; B-score at 10 µM; 0.45% of 310,000 active; HEK293 M3R/RGS4 inducible, Fluo-4 calcium flux; stronger effect = higher value; triggered by carbachol at its EC20; AID 463165;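 active means B-score, a plate-corrected calcium signal, over three deviations above library mean, with baseline fluorescence within five deviations of library mean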;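 further: RGS4 expression induced by doxycycline in cells with stable M3 receptor; B-score is computed from the integrated fluorescence ratio over baseline after carbachol; higher B-score means a larger calcium signal and so more RGS4 inhibition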
Target sequence (P49798 whole entry, looked up): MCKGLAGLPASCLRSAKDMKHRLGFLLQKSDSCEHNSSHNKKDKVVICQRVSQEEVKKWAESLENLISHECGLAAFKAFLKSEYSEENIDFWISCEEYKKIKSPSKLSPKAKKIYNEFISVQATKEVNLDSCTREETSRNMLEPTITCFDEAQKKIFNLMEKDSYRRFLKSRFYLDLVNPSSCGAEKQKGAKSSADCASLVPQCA
MrgX1 allo conf = confirmation of human MrgX1 receptor positive allosteric modulators; shares compounds with MrgX1 PAM; MrgX1-HEK293, Fluo-4 calcium fluorescence, FDSS; activation (ratio percentage), % at 10 µM; 13% of 1,200 active;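 active means ratio at least 3 SD above the weak peptide control, stable starting fluorescence, no direct agonism earlier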;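 further: compound followed by low BAM8-22 agonist challenge near EC20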
HEK293 Ca flux = MrgX1 antagonist counter-screen hit in parental HEK293 cells; 2% of 4,000 active; shares compounds with MrgX1 antag; Fluo-4 calcium fluorescence, FDSS; fluorescence ratio F(max-min)/F0 at 10 µM;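 active means duplicate-averaged calcium fluorescence ratio at least three times the standard deviation of buffer wells, a nonspecific response in parental cells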
HEK293 Ca counter = activity in parental HEK293 cells without MrgX1. parental HEK293 calcium flux, Fluo-4 fluorescence ratio; stronger effect = higher value. fluorescence ratio F(max-min)/F0 at 10 µM. 0.4% of 4,000 active. shares compounds with MrgX1 antag;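 active means calcium fluorescence ratio, averaged over duplicates, at least 3 SD of the buffer-well ratio, meaning a nonspecific response in receptor-free cells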;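 further: untransfected parental HEK293 lacking MrgX1 used as counterscreen for MrgX1 allosteric activators; fluorescence change taken during the second addition on a kinetic imager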
HEK293 Ca cntr2 = activity in parental HEK293 cells lacking MrgX1 receptor; AID 624115; 8.7% of 4,000 active; shares compounds with MrgX1 antag; Fluo-4 calcium fluorescence (FDSS); stronger effect = higher value; fluorescence ratio F(max-min)/F0 at 10 µM;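 active means calcium fluorescence ratio at least three times the spread of buffer wells, meaning a non-specific response in parental cells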
Numbers without * were called inactive; i = inactive; nt = not tested or not shown. An excerpt weighted towards active compounds, which were near 3.5% of everything screened.

SMILES | MrgX1 antag | RGS4 pot | MrgX1 PAM | MrgX1 ag | RGS4 block | MrgX1 allo conf | HEK293 Ca flux | HEK293 Ca counter | HEK293 Ca cntr2
Cc1sc2ncn(C(C)C(=O)OC3CCCCC3)c(=O)c2c1C (configuration not stated) | i | i | 9.19* | i | i | i | i | i | i
CCN(c1cccc(C)c1)S(=O)(=O)c1ccc(-n2cccn2)cc1 | i | i | 6.99* | i | i | i | i | i | i
Cc1ccc(S(=O)(=O)NCCC(=O)NNC(=O)c2ccccc2O)cc1C | i | i | i | i | i | nt | nt | nt | nt
O=C(COC(=O)C1CCN(c2ccc(C(F)(F)F)cn2)CC1)c1ccc(F)cc1 | i | i | i | i | i | nt | nt | nt | nt
C=CCSc1nc(O)c(C2OC(=O)c3c2ccc(OC)c3OC)c(=O)n1-c1ccccc1 (configuration not stated) | i | i | 30.6* | i | i | i | i | i | i
O=C(CCN1CCN(Cc2ccccc2)CC1)NNC(=O)Nc1cccc([N+](=O)[O-])c1 | i | i | i | i | i | nt | nt | nt | nt
NC(=O)CCN(C1CCCCC1)S(=O)(=O)c1cccc2nsnc12 | i | i | i | i | i | nt | nt | nt | nt
O=C(CC1SCCNC1=O)Nc1ccc(F)c(Cl)c1 (configuration not stated) | i | i | 9.91* | i | i | i | i | i | i
CCOC(=O)c1cnc(-c2ccccc2)nc1N | i | i | 10.1* | i | i | i | i | i | i
CC(C)(C)[C@H]1C=C(C(=O)NCc2nc3ccccc3[nH]2)O[C@@H](OCc2ccc(CO)cc2)C1 | i | i | i | i | i | nt | nt | nt | nt
CC(C)S(=O)(=O)C1=NSC2=NC(=O)/C(=C\c3ccc(OC(=O)c4ccco4)cc3)C(=N)N21 | i | i | 34.6* | i | i | i | i | i | i
O=C(CSc1nnc(-c2ccc(OC(F)F)cc2)o1)NCc1cccs1 | i | i | 7.48* | i | i | i | i | i | i
O=C(CNC(=O)c1ccc(Br)o1)NCc1cccc(Cl)c1 | i | i | i | i | i | nt | nt | nt | nt
O=C(Nc1nc2c(F)cc(F)cc2s1)c1ccco1 | i | i | 15.6* | i | i | i | i | i | i
CCC(=O)N(Cc1cc2cc(C)c(C)cc2[nH]c1=O)C1CCCCC1 | i | i | 7.63* | i | i | i | i | i | i
Cc1ccc(N(CCC#N)C(=O)COC(=O)C2CCN(S(=O)(=O)c3ccc4c(c3)OCCO4)CC2)cc1 | i | i | i | i | i | nt | nt | nt | nt
C=CCn1c(C(O)c2ccccc2)nc2ccccc21 (configuration not stated) | i | i | i | i | i | nt | nt | nt | nt
O=C(Nc1ccc(F)c(Cl)c1)N1CCCC1 | i | i | 13* | i | i | i | i | i | i
Cc1ccnc(NC(=O)c2ccc(Cl)s2)c1 | i | i | 8.48* | i | i | i | i | i | i
COc1ccc(Nc2cc(C)c3ccccc3n2)cc1 | i | i | 15.6* | i | i | 17.9%* | i | i | i
Cc1cccn2cc(-c3c[nH]c4ccccc34)nc12 | i | i | i | i | i | nt | nt | nt | nt
O=P(CCCO)(Cc1ccccc1)Cc1ccccc1 | i | i | i | i | i | nt | nt | nt | nt
Nc1ccccc1Sc1ccc(C(=O)c2ccccc2C(=O)O)cc1[N+](=O)[O-] | i | i | i | i | i | nt | nt | nt | nt

From PubChem
